Laboratory results published in ChEMBL document CHEMBL4138188, “Eurycomalactone Inhibits Expression of Endothelial Adhesion Molecules at a Post-Transcriptional Level” (J Nat Prod, 2017).
The source made the active and inactive calls. The calls are words filed in the database; no cut-off is given here.

Columns and labels:
[1] = target: Transcription factor p65 (Homo sapiens) (UniProt Q04206); test: Inhibition of NF-kappaB p65 binding to DNA consensus in TNFalpha-stimulated HUVECtert at 2 uM pretreated for 30 mins followed by TNFalpha stimulation measured after 1 hr […]
Chain of Transcription factor p65 (Homo sapiens) (Q04206 whole entry): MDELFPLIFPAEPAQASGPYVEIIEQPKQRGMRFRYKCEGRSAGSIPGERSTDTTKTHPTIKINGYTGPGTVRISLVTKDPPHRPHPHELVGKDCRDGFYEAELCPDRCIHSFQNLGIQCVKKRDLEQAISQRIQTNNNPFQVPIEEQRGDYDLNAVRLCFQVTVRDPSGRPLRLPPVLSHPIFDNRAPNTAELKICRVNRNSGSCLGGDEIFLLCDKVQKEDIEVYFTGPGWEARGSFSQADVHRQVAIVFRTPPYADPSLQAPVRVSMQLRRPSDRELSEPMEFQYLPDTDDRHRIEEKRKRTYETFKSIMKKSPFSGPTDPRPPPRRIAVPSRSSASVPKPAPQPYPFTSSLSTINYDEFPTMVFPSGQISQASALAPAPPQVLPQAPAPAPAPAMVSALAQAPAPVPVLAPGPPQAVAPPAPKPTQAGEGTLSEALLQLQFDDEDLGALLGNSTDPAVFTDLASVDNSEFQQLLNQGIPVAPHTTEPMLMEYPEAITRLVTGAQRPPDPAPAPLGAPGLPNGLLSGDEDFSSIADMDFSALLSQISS

[2] = target: Transcription factor p65 (Homo sapiens) (UniProt Q04206); test: Inhibition of TNFalpha-stimulated NF-kappaB p65 nuclear translocation in HUVECtert nuclear extracts at 2 uM pretreated for 30 mins followed by TNFalpha stimulation measured after 1 hr by Western blot method
In short: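 Cells grown 48 h, pretreated 30 min with 2 μM or 0.1% DMSO, then TNFα 10 ng/mL for 1 h. Hypotonic NP40 lysis gave cytosol; nuclei extracted in 420 mM NaCl HEPES buffer pH 7.5. Nuclear p65 by Western blot, lamin loading control, tubulin/lamin verifying fractions; n = 3.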

[3] = target: T1, NF-kappa-B inhibitor alpha (Homo sapiens) (UniProt P25963); test: Inhibition of IkappaBalpha phosphorylation level in TNFalpha-stimulated HUVECtert at 2 uM pretreated for 30 mins followed by TNFalpha stimulation measured after 5 to 15 mins by Western blot analysis
T1 sequence (whole entry): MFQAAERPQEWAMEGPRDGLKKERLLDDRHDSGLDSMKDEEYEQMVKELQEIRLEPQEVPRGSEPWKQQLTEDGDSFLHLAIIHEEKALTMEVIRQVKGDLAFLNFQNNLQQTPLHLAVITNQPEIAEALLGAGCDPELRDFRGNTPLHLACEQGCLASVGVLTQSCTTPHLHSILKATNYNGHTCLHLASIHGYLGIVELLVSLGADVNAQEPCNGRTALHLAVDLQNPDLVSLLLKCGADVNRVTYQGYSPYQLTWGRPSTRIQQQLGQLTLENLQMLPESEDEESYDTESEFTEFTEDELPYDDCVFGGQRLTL
In short: (§1)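 HUVECtert on gelatin-coated dishes pretreated with 2 μM agent or 0.1% DMSO, then TNFα 10 ng/mL; p-IKKα/β, p-IκBα and total IκBα immunoblotted at 5 or 15 min post-stimulation, actin loading control; means ± SD, n = 3, one-way ANOVA/Dunnett.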

[4] = target: T2, Inhibitor of nuclear factor kappa-B kinase subunit beta (Homo sapiens) (UniProt O14920); test: Inhibition of IKKbeta phosphorylation level in TNFalpha-stimulated HUVECtert at 2 uM pretreated for 30 mins followed by TNFalpha stimulation measured after 5 to 15 mins by Western blot analysis; in short: as §1
T2 sequence (whole entry): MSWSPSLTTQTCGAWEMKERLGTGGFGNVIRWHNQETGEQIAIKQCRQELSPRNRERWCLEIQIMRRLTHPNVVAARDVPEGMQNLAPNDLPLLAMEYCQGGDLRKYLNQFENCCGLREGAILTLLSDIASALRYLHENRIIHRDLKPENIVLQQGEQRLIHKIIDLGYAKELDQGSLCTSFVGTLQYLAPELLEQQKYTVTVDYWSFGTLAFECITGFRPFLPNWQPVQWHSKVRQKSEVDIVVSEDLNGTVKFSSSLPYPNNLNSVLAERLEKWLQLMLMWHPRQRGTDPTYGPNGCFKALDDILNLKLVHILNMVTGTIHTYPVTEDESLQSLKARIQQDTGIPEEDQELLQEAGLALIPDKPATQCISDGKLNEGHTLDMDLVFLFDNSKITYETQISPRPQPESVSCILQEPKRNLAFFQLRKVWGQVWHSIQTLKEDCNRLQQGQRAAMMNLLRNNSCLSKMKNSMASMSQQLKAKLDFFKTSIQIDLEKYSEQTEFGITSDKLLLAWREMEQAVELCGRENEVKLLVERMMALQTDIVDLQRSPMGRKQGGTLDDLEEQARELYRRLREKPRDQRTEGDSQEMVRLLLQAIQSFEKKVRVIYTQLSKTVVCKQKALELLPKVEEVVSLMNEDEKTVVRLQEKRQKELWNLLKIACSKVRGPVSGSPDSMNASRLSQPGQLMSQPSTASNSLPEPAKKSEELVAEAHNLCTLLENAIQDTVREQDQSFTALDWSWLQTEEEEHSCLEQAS

Homo sapiens [5] = organism: Homo sapiens; test: Reduction in cyclin D1 level in HUVECtert at 2 uM by Western blot analysis; type: functional; details: TDE = time-dependent effect
In short: (§2)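 HUVECtert treated with 1 μM cycloheximide, 2 μM agent, vehicle, or left untreated for a time course; cyclin D1 or survivin by Western blot, actin loading control; means ± SD of three blots, one-way ANOVA/Dunnett versus untreated.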

Homo sapiens [6] = organism: Homo sapiens; test: Reduction in p53 level in HUVECtert at 2 uM after 8 hrs by Western blot analysis; type: functional
Homo sapiens [7] = organism: Homo sapiens; test: Reduction in cyclin A level in HUVECtert at 2 uM after 8 hrs by Western blot analysis; type: functional
[8] = Effect on basal E-selectin expression level in HUVECtert at 0.5 to 10 uM incubated for 30 mins by flow cytometry; type: ADME; details: human, 0.5 h
In short: (§3)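 Unstimulated HUVECtert treated with 0.5−10 μM test agent without TNFα; surface VCAM-1, ICAM-1 or E-selectin stained with FITC-labelled antibodies and read by flow cytometry.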

Homo sapiens [9] = organism: Homo sapiens; test: Cytotoxicity against TNFalpha-stimulated HUVECtert assessed as reduction in cell viability incubated for 30 mins followed by TNFalpha stimulation measured after 17.5 hrs by resazurin dye based fluorescence assay; type: functional
In short: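 HUVECtert (passage ≤15) seeded on gelatin-coated wells, grown 48 h, then exposed to test agent or 0.1% DMSO vehicle, with or without TNFα; digitonin 100 μg/mL as positive control. After 18 h, supernatant removed, cells washed, then 2 h with 10 μg/mL resazurin in PBS; metabolic conversion read relative to vehicle.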

[10] = Effect on basal VCAM-1 expression level in HUVECtert at 0.5 to 10 uM incubated for 30 mins by flow cytometry; type: ADME; details: human, 0.5 h; in short: as §3
[11] = (§4) Inhibition of NF-kappaB in HUVECtert assessed as reduction in TNFalpha-induced ICAM-1 expression level pretreated for 30 mins followed by TNFalpha stimulation measured after 18 hrs by flow cytometry; parameters: species or system Homo sapiens
In short: (§5)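 FITC-antibody surface staining, flow cytometry; expression relative to TNFα-stimulated control. Parthenolide 10 μM as positive control; means ± SD, n = 3, one-way ANOVA/Dunnett versus vehicle.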

Homo sapiens [12] = organism: Homo sapiens; test: as §4; in short: as §5
Homo sapiens [13] = organism: Homo sapiens; test: Reduction in survivin level in HUVECtert at 2 uM measured up to 480 mins by Western blot analysis; type: functional; in short: as §2
Homo sapiens [14] = organism: Homo sapiens; test: Inhibition of de novo protein synthesis in HUVECtert at 2 to 5 uM after 30 mins by Click-iT OPP/Alexa fluor 488 picolyl azide reagent based flow cytometry; type: functional
In short: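 HUVECtert (1 × 10^6 cells in tubes) exposed 30 min to agent (2 or 5 μM; cycloheximide 1−35 μM) or vehicle, then 20 μM OPP 30 min; fixed, permeabilised, Alexa 488 click-labelled in Tris buffer pH 7.4; FL-1 flow cytometry relative to control; n = 3, one-way ANOVA/Dunnett.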

Structure (SMILES): CC1=CC(=O)[C@@H](O)[C@@]2(C)[C@H]1CC(=O)[C@@]1(C)[C@H]3C(=O)O[C@H]([C@@H]3C)[C@H](O)[C@@H]12 [EURYCOMALACTONE]
- inhibition [1]: inactive
- inhibition [2]: inactive
- inhibition [3]: inactive
- inhibition [4]: inactive
- Activity (Homo sapiens [5]): Tde
- Activity (Homo sapiens [6]): inactive
- Activity (Homo sapiens [7]): inactive
- Activity [8]: Non-Toxic
- Activity (Homo sapiens [9]): inactive
- Activity [10]: Non-Toxic
- IC50 [11]: 580 nM
- inhibition (Homo sapiens [12]): Dose-dependent effect
- Activity (Homo sapiens [13]): inactive
- inhibition (Homo sapiens [14]): Active
